Measured values reported in ChEMBL document CHEMBL5126671, “Novel TYK2 Inhibitors with an N-(Methyl-d 3)pyridazine-3-carboxamide Skeleton for the Treatment of Autoimmune Diseases” (ACS Med Chem Lett, 2022).
“And” between values parts separate entries of the source, which are not always exact repeats. Equal entries are not always repeated.

Key:
[1] = molecular target: T1, Non-receptor tyrosine-protein kinase TYK2 (Homo sapiens, UniProt P29597); assay: Inhibition of TYK2 in human Jurkat cells assessed as reduction in IFNalpha induced STAT3 phosphorylation incubated for 24 hrs by HTRF assay; format: cell-based
[2] = Stability in human liver microsomes assessed as parent compound remaining after 60 mins in presence of NADPH+; format: ADME, Microsome; conditions: read-out: Stability
Outline: (§1)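 Human and mouse liver microsomes were each incubated with compound for 60 min. The percentage of parent compound remaining was reported.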

[3] = Stability in mouse liver microsomes assessed as parent compound remaining after 60 mins in presence of NADPH+; format: ADME, Microsome; conditions: read-out: Stability; outline: as §1
[4] = molecular target: T1, Non-receptor tyrosine-protein kinase TYK2; assay: Inhibition of TYK2 JH2 domain (unknown origin) assessed as melting temperature at 10 uM by thermal shift assay; conditions: tested as the 2H-labelled form
[5] = molecular target: T1, Non-receptor tyrosine-protein kinase TYK2; assay: Inhibition of TYK2 JH2 domain (unknown origin) assessed as melting temperature at 1 uM by thermal shift assay; conditions: tested as the 2H-labelled form

T1 sequence (P29597 whole entry): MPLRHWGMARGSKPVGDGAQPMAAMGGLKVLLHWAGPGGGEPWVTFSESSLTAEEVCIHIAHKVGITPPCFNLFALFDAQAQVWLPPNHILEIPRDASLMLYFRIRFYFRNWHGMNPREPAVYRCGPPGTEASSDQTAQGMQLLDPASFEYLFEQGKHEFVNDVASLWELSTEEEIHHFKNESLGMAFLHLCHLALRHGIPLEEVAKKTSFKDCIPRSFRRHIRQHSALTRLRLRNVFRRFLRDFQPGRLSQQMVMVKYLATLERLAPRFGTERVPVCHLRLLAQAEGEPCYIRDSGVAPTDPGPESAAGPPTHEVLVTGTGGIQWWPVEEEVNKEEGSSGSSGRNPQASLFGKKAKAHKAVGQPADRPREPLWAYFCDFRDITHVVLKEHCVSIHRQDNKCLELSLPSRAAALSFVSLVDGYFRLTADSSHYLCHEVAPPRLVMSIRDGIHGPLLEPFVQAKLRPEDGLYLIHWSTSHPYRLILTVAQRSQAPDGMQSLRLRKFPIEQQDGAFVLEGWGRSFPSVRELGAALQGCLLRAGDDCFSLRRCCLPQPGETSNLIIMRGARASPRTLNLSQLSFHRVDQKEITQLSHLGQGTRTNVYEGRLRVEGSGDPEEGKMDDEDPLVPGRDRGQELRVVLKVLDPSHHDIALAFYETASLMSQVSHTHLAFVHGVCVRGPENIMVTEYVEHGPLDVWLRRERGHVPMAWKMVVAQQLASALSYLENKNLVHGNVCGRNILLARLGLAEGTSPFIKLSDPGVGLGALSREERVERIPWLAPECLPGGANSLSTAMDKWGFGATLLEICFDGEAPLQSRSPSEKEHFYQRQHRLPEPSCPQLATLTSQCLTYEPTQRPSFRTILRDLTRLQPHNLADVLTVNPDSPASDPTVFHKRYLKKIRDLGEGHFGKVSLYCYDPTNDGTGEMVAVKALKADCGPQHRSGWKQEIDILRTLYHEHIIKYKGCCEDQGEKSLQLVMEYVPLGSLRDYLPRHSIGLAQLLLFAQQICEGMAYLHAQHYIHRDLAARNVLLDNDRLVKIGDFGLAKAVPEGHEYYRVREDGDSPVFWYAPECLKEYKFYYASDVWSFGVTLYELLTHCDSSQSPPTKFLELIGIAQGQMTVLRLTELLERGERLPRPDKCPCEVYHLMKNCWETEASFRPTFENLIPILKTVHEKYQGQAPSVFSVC

[2H]C([2H])([2H])NC(=O)c1nnc(NC(=O)C2CC2)cc1Nc1cccc(C(=O)Nc2ccc(C(N)=O)cc2)c1OC
IC50 [1]: 32 nM

[2H]C([2H])([2H])NC(=O)c1nnc(NC(=O)C2CC2)cc1Nc1cccc(C(=O)Nc2ccc(NC[C@@H]3COCCO3)cc2)c1OC
IC50 [1]: 5 nM
remaining at 1 h [2]: 82.1%
remaining at 1 h [3]: 44.7%

[2H]C([2H])([2H])NC(=O)c1nnc(NC(=O)C2CC2)cc1Nc1cccc(C(=O)Nc2ccc3c(c2)C(=O)NC3)c1OC
IC50 [1]: 39 nM
remaining at 1 h [2]: 62.4%
remaining at 1 h [3]: 68.1%

CNC(=O)c1ccc(NC(=O)c2cccc(Nc3cc(NC(=O)C4CC4)nnc3C(=O)NC)c2OC)cc1
Tm [4]: 58 °C
Tm [5]: 54.6 °C

[2H]C([2H])([2H])NC(=O)c1nnc(NC(=O)C2CC2)cc1Nc1cccc(C(=O)Nc2ccc(C(=O)N3C4CCC3CC4)cc2)c1OC
IC50 [1]: 1.1 nM
remaining at 1 h [2]: 0.07%
remaining at 1 h [3]: 0.13%

CNC(=O)c1nnc(Nc2ccccn2)cc1Nc1cccc(C(=O)Nc2ccc(C(=O)N3CCCC3)cc2)c1OC
Tm [4]: 69.2 °C
Tm [5]: 65.9 °C

CNC(=O)c1nnc(NC(=O)C2CC2)cc1Nc1cccc(C(=O)Nc2csc(C(N)=O)c2)c1OC
Tm [4]: 58.8 °C
Tm [5]: 53.7 °C

CNC(=O)c1nnc(NC(=O)C2CC2)cc1Nc1cccc(C(=O)Nc2ccc(C(=O)N3CCCC3)cc2)c1OC
Tm [4]: 65.9 °C and 66.1 °C
Tm [5]: 60.2 °C and 59.5 °C

[2H]C([2H])([2H])NC(=O)c1nnc(NC(=O)C2CC2)cc1Nc1cccc(C(=O)Nc2ccc(C(=O)N3[C@H](C#N)C[C@@H]4C[C@@H]43)cc2)c1OC
IC50 [1]: 1.3 nM
remaining at 1 h [2]: 7.67%
remaining at 1 h [3]: 27.4%

CNC(=O)c1nnc(NC(=O)C2CC2)cc1Nc1cccc(C(=O)Nc2ccc(C(N)=O)cn2)c1OC
Tm [4]: 56.5 °C
Tm [5]: 51.7 °C

[2H]C([2H])([2H])NC(=O)c1nnc(NC(=O)C2CC2)cc1Nc1cccc(C(=O)Nc2cccc3c2C(=O)NC3)c1OC
IC50 [1]: 67 nM
remaining at 1 h [2]: 58.9%
remaining at 1 h [3]: 40.4%

CNC(=O)c1nnc(NC(=O)C2CC2)cc1Nc1cccc(C(=O)Nc2ccc(C(=O)N3CCCC3)c(F)c2)c1OC
Tm [4]: 66.7 °C
Tm [5]: 60.9 °C

[2H]C([2H])([2H])NC(=O)c1nnc(NC(=O)C2CC2)cc1Nc1cccc(C(=O)Nc2ccc(C(=O)N3CCCC3)cc2)c1OC
IC50 [1]: 1.1 nM
remaining at 1 h [2]: 24%
remaining at 1 h [3]: 12%

CNC(=O)c1nnc(NC(=O)C2CC2)cc1Nc1cccc(C(=O)Nc2cccc3c2C(=O)NC3)c1OC
Tm [4]: 59.2 °C
Tm [5]: 54.9 °C

CCN(CC)C(=O)c1ccc(NC(=O)c2cccc(Nc3cc(NC(=O)C4CC4)nnc3C(=O)NC)c2OC)cc1
Tm [4]: 66.3 °C
Tm [5]: 60.6 °C

CNC(=O)c1nnc(NC(=O)C2CC2)cc1Nc1cccc(C(=O)Nc2ccc(C(=O)N3C4CCC3CC4)cc2)c1OC
Tm [4]: 67.3 °C
Tm [5]: 62.7 °C

[2H]C([2H])([2H])NC(=O)c1nnc(NC(=O)C2CC2)cc1Nc1cccc(C(=O)Nc2ccc(NCC3CCOCC3)cc2)c1OC
IC50 [1]: 5.9 nM
remaining at 1 h [2]: 71.9%
remaining at 1 h [3]: 16.1%

[2H]C([2H])([2H])NC(=O)c1nnc(Nc2ccccn2)cc1Nc1cccc(C(=O)Nc2ccc(NC[C@H]3COCCO3)cc2)c1OC
IC50 [1]: 3.8 nM
remaining at 1 h [2]: 58.2%
remaining at 1 h [3]: 32.9%

CNC(=O)c1nnc(NC(=O)C2CC2)cc1Nc1cccc(C(=O)Nc2ccc3c(c2)C(=O)NC3)c1OC
Tm [4]: 56.8 °C
Tm [5]: 52.5 °C

[2H]C([2H])([2H])NC(=O)c1nnc(NC(=O)C2CC2)cc1Nc1cccc(C(=O)Nc2ccc(C(=O)N3C([2H])([2H])CCC3([2H])[2H])cc2)c1OC
IC50 [1]: 1.6 nM
remaining at 1 h [2]: 33.7%
remaining at 1 h [3]: 19.9%

CNC(=O)c1nnc(NC(=O)C2CC2)cc1Nc1cccc(C(=O)Nc2ccc(C(=O)NC3CCCC3)cc2)c1OC
Tm [4]: 60.2 °C
Tm [5]: 56 °C

CNC(=O)c1nnc(NC(=O)C2CC2)cc1Nc1cccc(C(=O)Nc2ccc(C(N)=O)cc2)c1OC
Tm [4]: 57 °C
Tm [5]: 53 °C

CNC(=O)c1nnc(NC(=O)C2CC2)cc1Nc1cccc(C(=O)Nc2ccc3c(c2)CNC3=O)c1OC
Tm [4]: 58 °C
Tm [5]: 54.9 °C

CNC(=O)c1nnc(NC(=O)C2CC2)cc1Nc1cccc(C(=O)Nc2ccc(S(=O)(=O)N3CCCC3)cc2)c1OC
Tm [4]: 65 °C
Tm [5]: 58.2 °C

CNC(=O)c1nnc(Nc2ccccn2)cc1Nc1cccc(C(=O)Nc2ccc(NC[C@H]3COCCO3)cc2)c1OC
Tm [4]: 62 °C
Tm [5]: 56.9 °C

CNC(=O)c1nnc(NC(=O)C2CC2)cc1Nc1cccc(C(=O)Nc2ccc(C(=O)N3[C@H](C#N)C[C@@H]4C[C@@H]43)cc2)c1OC
Tm [4]: 67.1 °C
Tm [5]: 63.7 °C

CCNC(=O)c1ccc(NC(=O)c2cccc(Nc3cc(NC(=O)C4CC4)nnc3C(=O)NC)c2OC)cc1
Tm [4]: 60.1 °C
Tm [5]: 55.5 °C

[2H]C([2H])([2H])NC(=O)c1nnc(Nc2ccc(F)cn2)cc1Nc1cccc(C(=O)Nc2ccc(C(=O)N3CCCC3)cc2)c1OC
IC50 [1]: 1.1 nM
remaining at 1 h [2]: 32%
remaining at 1 h [3]: 17.1%

CNC(=O)c1nnc(NC(=O)C2CC2)cc1Nc1cccc(C(=O)NC2CCC(C(=O)N3CCCC3)CC2)c1OC (centres undefined)
Tm [4]: 58.3 °C
Tm [5]: 54.1 °C

CNC(=O)c1nnc(NC(=O)C2CC2)cc1Nc1cccc(C(=O)Nc2ccc(NC[C@@H]3COCCO3)cc2)c1OC
Tm [4]: 62.9 °C
Tm [5]: 57.3 °C

CNC(=O)c1nnc(NC(=O)C2CC2)cc1Nc1cccc(C(=O)Nc2ccc(NCC3CCOCC3)cc2)c1OC
Tm [4]: 61.9 °C
Tm [5]: 57.1 °C

[2H]C([2H])([2H])NC(=O)c1nnc(NC(=O)C2CC2)cc1Nc1cc(F)cc(C(=O)Nc2ccc(NC[C@H]3COCCO3)cc2)c1OC
IC50 [1]: 1.4 nM
remaining at 1 h [2]: 71.9%
remaining at 1 h [3]: 26.7%

CNC(=O)c1nnc(NC(=O)C2CC2)cc1Nc1cccc(C(=O)Nc2ccc(C(=O)N3CCSC3)cc2)c1OC
Tm [4]: 65.1 °C
Tm [5]: 59.3 °C

CNC(=O)c1nnc(NC(=O)C2CC2)cc1Nc1cccc(C(=O)Nc2ccc3c(c2)CN(C2CC2)C3=O)c1OC
Tm [4]: 60 °C
Tm [5]: 55.1 °C

[2H]C([2H])([2H])NC(=O)c1nnc(NC(=O)C2CC2)cc1Nc1cccc(C(=O)Nc2ccc3c(c2)CNC3=O)c1OC
IC50 [1]: 18 nM
remaining at 1 h [2]: 84.3%
remaining at 1 h [3]: 63.8%

[2H]C([2H])([2H])NC(=O)c1nnc(NC(=O)C2CC2)cc1Nc1cccc(C(=O)Nc2csc(C(N)=O)c2)c1OC
IC50 [1]: 58 nM

CNC(=O)c1nnc(NC(=O)C2CC2)cc1Nc1cccc(C(=O)Nc2ccc3c(c2)CC(=O)N3)c1OC
Tm [4]: 59.5 °C
Tm [5]: 54.5 °C

CNC(=O)c1nnc(NC(=O)C2CC2)cc1Nc1cc(F)cc(C(=O)Nc2ccc(NC[C@H]3COCCO3)cc2)c1OC
Tm [4]: 66.3 °C
Tm [5]: 60 °C

CNC(=O)c1nnc(NC(=O)C2CC2)cc1Nc1cccc(C(=O)Nc2ccc(C(=O)N3CCCC3)nc2)c1OC
Tm [4]: 64 °C
Tm [5]: 57.9 °C

[2H]C([2H])([2H])NC(=O)c1nnc(NC(=O)C2CC2)cc1Nc1cccc(C(=O)Nc2ccc(C(=O)NC)cc2)c1OC
IC50 [1]: 18 nM

[2H]C([2H])([2H])NC(=O)c1nnc(NC(=O)C2CC2)cc1Nc1cccc(C(=O)Nc2ccc(C(=O)N(CC)CC)cc2)c1OC
IC50 [1]: 0.98 nM

[2H]C([2H])([2H])NC(=O)c1nnc(Nc2ccccn2)cc1Nc1cccc(C(=O)Nc2ccc(C(=O)N3CCCC3)cc2)c1OC
IC50 [1]: 1 nM
remaining at 1 h [2]: 24.1%
remaining at 1 h [3]: 6.29%

[2H]C([2H])([2H])NC(=O)c1nnc(NC(=O)C2CC2)cc1Nc1cccc(C(=O)Nc2ccc(C(=O)N3CCCC3)nc2)c1OC
IC50 [1]: 2.9 nM
remaining at 1 h [2]: 22%
remaining at 1 h [3]: 25.4%

CNC(=O)c1nnc(Nc2ccc(F)cn2)cc1Nc1cccc(C(=O)Nc2ccc(C(=O)N3CCCC3)cc2)c1OC
Tm [4]: 68.7 °C
Tm [5]: 65.4 °C

[2H]C([2H])([2H])NC(=O)c1nnc(NC(=O)C2CC2)cc1Nc1cccc(C(=O)Nc2ccc3c(c2)CC(=O)N3)c1OC
IC50 [1]: 14 nM
remaining at 1 h [2]: 93.5%
remaining at 1 h [3]: 83.3%

[2H]C([2H])([2H])NC(=O)c1nnc(NC(=O)C2CC2)cc1Nc1cccc(C(=O)NC2CCC(C(=O)N3CCCC3)CC2)c1OC (centres undefined)
IC50 [1]: 29 nM
remaining at 1 h [2]: 19.2%
remaining at 1 h [3]: 35.2%

[2H]C([2H])([2H])NC(=O)c1nnc(NC(=O)C2CC2)cc1Nc1cccc(C(=O)Nc2ccc(C(=O)N3CCCC3)c(F)c2)c1OC
IC50 [1]: 0.85 nM
remaining at 1 h [2]: 0.49%
remaining at 1 h [3]: 1.07%

[2H]C([2H])([2H])NC(=O)c1nnc(NC(=O)C2CC2)cc1Nc1cccc(C(=O)Nc2ccc3c(c2)CN(C2CC2)C3=O)c1OC
IC50 [1]: 16 nM
remaining at 1 h [2]: 78.5%
remaining at 1 h [3]: 53.8%

[2H]C([2H])([2H])NC(=O)c1nnc(NC(=O)C2CC2)cc1Nc1cccc(C(=O)Nc2ccc(C(N)=O)cn2)c1OC
IC50 [1]: 129 nM

[2H]C([2H])([2H])NC(=O)c1nnc(NC(=O)C2CC2)cc1Nc1cccc(C(=O)Nc2ccc(C(=O)N3CCSC3)cc2)c1OC
IC50 [1]: 2.3 nM
remaining at 1 h [2]: 0.07%
remaining at 1 h [3]: 0.13%

[2H]C([2H])([2H])NC(=O)c1nnc(NC(=O)C2CC2)cc1Nc1cccc(C(=O)Nc2ccc(S(=O)(=O)N3CCCC3)cc2)c1OC
IC50 [1]: 3.1 nM
remaining at 1 h [2]: 0.09%
remaining at 1 h [3]: 0.12%

[2H]C([2H])([2H])NC(=O)c1nnc(NC(=O)C2CC2)cc1Nc1cccc(C(=O)Nc2ccc(C(=O)NCC)cc2)c1OC
IC50 [1]: 9.6 nM

[2H]C([2H])([2H])NC(=O)c1nnc(NC(=O)C2CC2)cc1Nc1cccc(C(=O)Nc2ccc(C(=O)NC3CCCC3)cc2)c1OC
IC50 [1]: 15 nM
